The values that follow come from ChEMBL document CHEMBL4014306, “Pyrazolopyrimidines as Potent Stimulators for Transient Receptor Potential Canonical 3/6/7 Channels” (J Med Chem, 2017).

SMILES strings stand for the structures.

In general, IC50 refers to the concentration that gives 50% inhibition. The term EC50 denotes the concentration needed to bring the measured effect to its halfway point.

Assay type in all cases: cell-based; call rule not given here
For series [1], the target named is T1, Short transient receptor potential channel 4 (Mus musculus, UniProt Q9QUQ5).
T1 sequence (Q9QUQ5 whole entry): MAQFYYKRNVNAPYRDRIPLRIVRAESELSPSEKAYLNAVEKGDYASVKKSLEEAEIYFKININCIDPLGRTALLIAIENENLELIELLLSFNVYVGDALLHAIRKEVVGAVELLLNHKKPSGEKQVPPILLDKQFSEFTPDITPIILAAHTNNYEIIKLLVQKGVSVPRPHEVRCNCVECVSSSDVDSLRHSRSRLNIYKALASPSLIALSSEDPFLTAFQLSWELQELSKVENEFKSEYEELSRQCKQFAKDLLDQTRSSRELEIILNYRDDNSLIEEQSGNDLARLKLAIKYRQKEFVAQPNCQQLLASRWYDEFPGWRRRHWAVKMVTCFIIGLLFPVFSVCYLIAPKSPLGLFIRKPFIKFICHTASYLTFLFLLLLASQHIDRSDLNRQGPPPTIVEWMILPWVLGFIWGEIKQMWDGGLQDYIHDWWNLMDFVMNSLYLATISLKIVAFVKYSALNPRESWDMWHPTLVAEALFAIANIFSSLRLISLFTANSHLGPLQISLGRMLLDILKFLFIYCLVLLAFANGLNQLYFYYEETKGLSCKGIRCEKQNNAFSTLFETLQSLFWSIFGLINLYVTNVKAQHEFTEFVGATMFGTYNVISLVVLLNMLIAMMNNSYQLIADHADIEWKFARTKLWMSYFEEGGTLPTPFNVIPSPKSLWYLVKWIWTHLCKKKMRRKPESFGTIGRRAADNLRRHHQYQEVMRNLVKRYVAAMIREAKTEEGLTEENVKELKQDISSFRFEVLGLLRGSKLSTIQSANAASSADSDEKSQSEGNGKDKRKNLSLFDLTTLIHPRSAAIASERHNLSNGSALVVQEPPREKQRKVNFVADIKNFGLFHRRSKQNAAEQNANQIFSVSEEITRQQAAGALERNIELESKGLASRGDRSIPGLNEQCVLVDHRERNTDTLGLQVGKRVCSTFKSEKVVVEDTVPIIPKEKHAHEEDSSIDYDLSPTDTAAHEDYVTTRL
The series is described as follows: Antagonist activity at mouse TRPC4beta expressed in HEK293 cells co-expressing MOR decrease in DAMGO-evoked intracellular calcium level by Fluo-8-AM dye-based fluorescence assay. The essentials:
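MOR/TRPC4β HEK293 cells loaded with Ca2+ dye. Compound given before 1 μM DAMGO. IC50 estimated from one experiment in triplicate.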
For orientation: Calcium flux is commonly read through the fluorescence of an indicator in the cells.

The target in series [2] is T2, Short transient receptor potential channel 6 (Mus musculus, UniProt Q61143).
T2 sequence (Q61143 whole entry): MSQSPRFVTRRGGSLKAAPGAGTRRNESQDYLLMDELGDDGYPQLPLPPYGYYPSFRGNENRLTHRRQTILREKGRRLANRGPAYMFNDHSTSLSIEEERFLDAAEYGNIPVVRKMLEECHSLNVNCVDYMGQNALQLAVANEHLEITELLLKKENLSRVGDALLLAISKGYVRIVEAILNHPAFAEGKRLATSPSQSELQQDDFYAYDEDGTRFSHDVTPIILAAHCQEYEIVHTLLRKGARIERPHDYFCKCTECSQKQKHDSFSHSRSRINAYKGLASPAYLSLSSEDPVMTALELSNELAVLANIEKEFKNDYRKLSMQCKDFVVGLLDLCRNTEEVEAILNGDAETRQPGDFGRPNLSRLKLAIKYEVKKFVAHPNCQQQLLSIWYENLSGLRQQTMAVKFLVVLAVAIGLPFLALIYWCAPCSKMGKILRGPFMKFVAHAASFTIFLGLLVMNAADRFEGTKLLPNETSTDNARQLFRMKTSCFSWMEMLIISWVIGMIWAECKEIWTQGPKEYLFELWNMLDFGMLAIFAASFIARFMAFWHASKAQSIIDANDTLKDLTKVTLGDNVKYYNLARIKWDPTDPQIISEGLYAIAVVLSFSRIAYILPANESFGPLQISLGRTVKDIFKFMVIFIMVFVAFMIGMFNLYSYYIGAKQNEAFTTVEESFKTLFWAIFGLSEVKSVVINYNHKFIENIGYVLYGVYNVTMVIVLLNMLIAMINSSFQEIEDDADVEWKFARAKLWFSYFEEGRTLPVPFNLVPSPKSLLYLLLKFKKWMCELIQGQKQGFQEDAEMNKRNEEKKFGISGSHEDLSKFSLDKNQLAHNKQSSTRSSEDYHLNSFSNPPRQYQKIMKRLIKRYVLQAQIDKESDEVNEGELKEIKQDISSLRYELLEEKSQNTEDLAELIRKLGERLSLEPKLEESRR
Briefly: Agonist activity at mouse TRPC6 expressed in HEK293 cells co-expressing Gq11-PLCbeta fused M5 receptor assessed as increase in intracellular calcium level measured for 2.5 mins by Fluo-8-AM dye-based fluorescence assay.

Series [3] relates to HEK293. Briefly: Induction of intracellular calcium level in HEK293 cells at 100 uM measured for 2.5 mins by Fluo-4-AM dye based FLIPR assay. To be noted: human, hek293, 2.5 min.

`CCC(=O)N1CCC(c2cc(O)n3nc(C)c(-c4ccc(F)cc4)c3n2)CC1`: the IC50 in series [1] (read-out: IC50) amounted to 35 µM. In addition, in series [2] (read-out: EC50), the EC50 was 28.8 µM. Take `Cc1nn2c(O)cc(C3CCN(C(=O)OC(C)(C)C)CC3)nc2c1-c1ccc(Cl)cc1`: the IC50 entry in series [1] is recorded as “Not Active”. For the same molecule, the EC50 entry in series [2] is on record as “Not Active”. In the case of `Cc1nn2c(O)cc(C3(C)CCN(S(=O)(=O)c4c(F)cccc4F)CC3)nc2c1-c1ccc([N+](=O)[O-])cc1`, the IC50 result in series [1] was “Not Active”. For the same molecule, the EC50 entry in series [2] is recorded as “Not Active”. Take `CCOC(=O)N1CCC(c2cc(O)n3nc(C)c(-c4ccc([N+](=O)[O-])cc4)c3n2)CC1`: the 50% inhibitory concentration (IC50) entry in series [1] was “Not Active”. In series [2] (read-out: EC50), the EC50 turned out to be 2 µM.

Turning to `Cc1nn2c(O)cc(C3(C)CCN(C(=O)OC(C)(C)C)CC3)nc2c1-c1ccc(F)cc1`, the half-maximal inhibitory concentration (IC50) entry in series [1] is recorded as “Not Active”. Also, in series [2], the EC50 entry is on record as “Not Active”. Regarding `C[N+](C)(C)CCOC(N)=O.[Cl-]` [CARBACHOL], the Activity result in series [3] is listed as “Toxic”. As to `CCOC(=O)N1CCC(C)(c2cc(O)n3nc(C)c(-c4ccc([N+](=O)[O-])cc4)c3n2)CC1`, the half-maximal inhibitory concentration (IC50) result in series [1] is reported as “Not Active”. Besides, the EC50 in series [2] (read-out: EC50) came to 8 µM. On to `CCC(=O)N1CCC(C)(c2cc(O)n3nc(C)c(-c4ccc(F)cc4)c3n2)CC1`, for which, in series [1], the IC50 entry is given as “Not Active”. Moreover, the 50% effective concentration (EC50) result in series [2] was “Not Active”.

Take `Cc1nn2c(O)cc(C3CCN(C(=O)c4ccc(Br)nc4)CC3)nc2c1-c1ccc(F)cc1`: the IC50 in series [1] (read-out: IC50) was 10 µM. Also, the concentration for a half-maximal effect (EC50) in series [2] (read-out: EC50) stood at 12.3 µM. On to `COc1ccc(CC(=O)N2CCC(C)(c3cc(O)n4nc(C)c(-c5ccc([N+](=O)[O-])cc5)c4n3)CC2)cc1OC`, for which the half-inhibitory concentration (IC50) result in series [1] was “Not Active”. Besides, the EC50 entry in series [2] was “Not Active”. `COc1ccc(S(=O)(=O)N2CCC(C)(c3cc(O)n4nc(C)c(-c5ccc(F)cc5)c4n3)CC2)cc1`: the IC50 result in series [1] is “Not Active”. For the same molecule, the concentration for a half-maximal effect (EC50) entry in series [2] is on record as “Not Active”.

For `Cc1nn2c(O)cc(C3(C)CCN(C(=O)C(C)(C)C)CC3)nc2c1-c1ccc(F)cc1`, in series [1], the IC50 entry is “Not Active”. Moreover, the EC50 result in series [2] was “Not Active”.

As for `Cc1nn2c(O)cc(C3CCN(C(=O)C(C)(C)C)CC3)nc2c1-c1ccc(F)cc1`, in series [1], the half-maximal inhibitory concentration (IC50) entry was “Not Active”. In addition, in series [2], the EC50 entry is “Not Active”.
